# Test results: ChEMBL document CHEMBL1135769, “Design, synthesis, and biological evaluation of aryloxyethyl thiocyanate derivatives against Trypanosoma cruzi” (J Med Chem, 2002)
# Key:
# Trypanosoma cruzi [1] = assay: Antiproliferative activity against epimastigote form of Trypanosoma cruzi; type: functional, organism-based
# Method in brief: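 Y-strain epimastigotes grown at 28 °C in brain-heart infusion (37 g/L) with hemin chlorohydrate (20 mg/L) and 10% newborn calf serum. Inoculum was (2-3) × 10^6 cells/mL. Compounds were tested at 1, 10, 50 and 100 µg/mL, each in quadruplicate, with at most 1% ethanol. Growth was read as A600. Percent inhibition came from the absorbance change from start to end versus controls, and IC50 was estimated by linear and polynomial regression.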
# Trypanosoma cruzi [2] = assay: Inhibition of growth of uM; type: functional
# Method in brief: (§1)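 Epimastigotes (Y strain) were cultured at 28 °C in brain-heart infusion medium with hemin and 10% newborn calf serum, starting at (2-3) × 10^6 cells/mL, with at most 1% ethanol vehicle. Culture density was followed by absorbance at 600 nm. Percent growth inhibition = 100 − (ΔA drug-treated × 100 / ΔA control), where ΔA is the change from start to end of the experiment.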
# Trypanosoma cruzi [3] = assay: Antiparasitic activity against amastigote form of Trypanosoma cruzi
# Trypanosoma cruzi [4] = assay: (§2) Percent Inhibition of growth of uM; type: functional; method in brief: as §1
# Trypanosoma cruzi [5] = assay: Percent Inhibition of multiplication of Trypanosoma cruzi; type: functional
# Method in brief: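 Intracellular assay in L6E9 myoblasts irradiated with 2000 rad, seeded at 1.2 × 10^7 cells/flask in DMEM with 20% FCS and held 24 h at 35 °C. Cells infected 2 h with 5 × 10^7 Y-strain trypomastigotes/flask, then washed. Drugs added at several concentrations with 1.0 µCi [5,6-3H]uracil for 72 h. Percent inhibition of uracil uptake from mean cpm versus infected untreated cells. Host-cell toxicity checked by phase-contrast microscopy.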
# Trypanosoma cruzi [6] = assay: Inhibition against Trypanosoma cruzi at a concentration of 70 uM; type: functional; method in brief: as §1
# Trypanosoma cruzi [7] = assay: as §2; type: functional; remark: listed apart in the source
# Method in brief: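 Y-strain T. cruzi epimastigotes grown at 28 °C in brain-heart infusion (37 g/L) with hemin (20 mg/L) and 10% newborn calf serum. Start inoculum (2-3) × 10^6 cells/mL. Four concentrations (1, 10, 50, 100 µg/mL), each in quadruplicate, with at most 1% ethanol. Growth read as A600 at start and end; percent inhibition taken against untreated cultures. IC50 estimated by linear and polynomial regression.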
# Trypanosoma cruzi [8] = assay: Inhibitory activity towards Trypanosoma cruzi
SMILES,IC50 (Trypanosoma cruzi [1]) [µM],other results
Cc1ccccc1OCCOC1CCCCO1 (stereo not drawn),> 70,–
Clc1ccccc1OCCOC1CCCCO1 (stereo not drawn),> 70,Inhibition (Trypanosoma cruzi [2]): 22%
Cc1cccc(C)c1OCCOC1CCCCO1 (stereo not drawn),> 70,–
c1ccc(Oc2ccc(OCC3CN3)cc2)cc1 (stereo not drawn),41.5,–
CSCCOc1ccc(Oc2ccccc2)cc1,> 100,Inhibition (Trypanosoma cruzi [2]): 18%
O=C=NCCOc1ccc(Oc2ccccc2)cc1,> 70,Inhibition (Trypanosoma cruzi [4]): 28%
[N-]=[N+]=NCC(O)COc1ccc(Oc2ccccc2)cc1 (stereo not drawn),> 70,–
N#CSCCOc1ccc2c(c1)[nH]c1ccccc12,10.3,–
N#CSCCOc1ccc(Nc2ccccc2)cc1,3.3,Inhibition (Trypanosoma cruzi [5]): 10%; IC50 (Trypanosoma cruzi [3]): 41.1 µM
c1ccc(Cn2c3ccccc3c3ccc(OCCOC4CCCCO4)cc32)cc1 (stereo not drawn),> 70,–
C/C=C/c1cc(Oc2ccccc2)ccc1OCCOC1CCCCO1 (stereo not drawn),> 60,–
O=C(NCCOc1ccc(Oc2ccccc2)cc1)C1CC1,> 70,inhibition at 70 µM (Trypanosoma cruzi [6]): 31%
Cc1ccc(C)c(OCCOC2CCCCO2)c1 (stereo not drawn),> 70,Inhibition (Trypanosoma cruzi [2]): 15%
Cc1cc(C)cc(OCCOC2CCCCO2)c1 (stereo not drawn),> 70,–
Cc1cccc(OCCOC2CCCCO2)c1C (stereo not drawn),> 70,–
[O-][S+](c1ccccc1)c1ccc(OCCOC2CCCCO2)cc1 (stereo not drawn),> 70,–
C=CCc1cc(Oc2ccccc2)ccc1OCCSC#N,> 60,IC50 (Trypanosoma cruzi [3]): > 70 µM
Cc1ccc(OCCOC2CCCCO2)cc1 (stereo not drawn),> 70,Inhibition (Trypanosoma cruzi [2]): 11%
Cc1ccc(OCCOC2CCCCO2)c(C)c1 (stereo not drawn),> 70,–
Cc1ccc(S(=O)(=O)c2cc(Oc3ccccc3)ccc2OCCOC2CCCCO2)cc1 (stereo not drawn),> 70,–
CC(=O)N1CCN(c2ccc(OCC3COC(Cn4ccnc4)(c4ccc(Cl)cc4Cl)O3)cc2)CC1 (stereo not drawn) [KETOCONAZOLE],–,Inhibition (Trypanosoma cruzi [7]): 18%
C[S@+]([O-])CCCCN=C=S [L-SULFORAPHANE],102,–
C[S+]([O-])CCCCN=C=S (stereo not drawn) [SULFORAPHANE],> 120,IC50 (Trypanosoma cruzi [8]): 15 µM

# The next lines start with results.
IC50 (Trypanosoma cruzi [1]) [µM],SMILES,other results
12.1,Cc1ccc(OCCSC#N)cc1,–
32.2,S=C(NCCOc1ccc(Oc2ccccc2)cc1)SCc1ccccc1,IC50 (Trypanosoma cruzi [3]): > 70 µM
45.6,CS/C(S)=N/CCOc1ccc(Oc2ccccc2)cc1,IC50 (Trypanosoma cruzi [3]): 27.4 µM
> 60,c1ccc(CSCCOc2ccc(Oc3ccccc3)cc2)cc1,Inhibition (Trypanosoma cruzi [2]): 41%
18.5,N#CSCCOc1ccccc1I,IC50 (Trypanosoma cruzi [3]): > 70 µM
19.3,Cc1cc(C)cc(OCCSC#N)c1,–
7.7,N#CSCCOc1ccc([S+]([O-])c2ccccc2)cc1 (stereo not drawn),IC50 (Trypanosoma cruzi [3]): 58.8 µM
33.3,C=CCSC(=S)NCCOc1ccc(Oc2ccccc2)cc1,IC50 (Trypanosoma cruzi [3]): > 70 µM
> 60,Ic1ccccc1OCCOC1CCCCO1 (stereo not drawn),Inhibition (Trypanosoma cruzi [2]): 20%
4.7,Cc1ccc(S(=O)(=O)c2cc(Oc3ccccc3)ccc2OCCSC#N)cc1,–
> 60,C=CCc1cc(Oc2ccccc2)ccc1OCCOC1CCCCO1 (stereo not drawn),–
20.2,N#CSCCOc1ccccc1Br,–
40.3,CC(C)(C)/N=C(\S)NCCOc1ccc(Oc2ccccc2)cc1,–
13.3,Cc1cccc(C)c1OCCSC#N,IC50 (Trypanosoma cruzi [3]): > 70 µM
14.8,Cc1cccc(OCCSC#N)c1C,–
14.5,Cc1ccc(C)c(OCCSC#N)c1,–
16.8,N#CSCCOc1ccccc1,–
18.8,Cc1ccc(OCCSC#N)c(C)c1,IC50 (Trypanosoma cruzi [3]): 5 µM
15.9,S=C=NCCOc1ccc(Oc2ccccc2)cc1,IC50 (Trypanosoma cruzi [3]): 46.7 µM
16.4,Cc1ccccc1OCCSC#N,–
11.4,N#CSCCOc1ccccc1Cl,–
62.1,c1ccc(Oc2ccc(OCCSc3ccccc3)cc2)cc1,–
31.4,c1ccc(Nc2ccc(OCCOC3CCCCO3)cc2)cc1 (stereo not drawn),–
6.8,C/C=C/c1cc(Oc2ccccc2)ccc1OCCSC#N,IC50 (Trypanosoma cruzi [3]): 14 µM
